Published values collected from several papers.
Target: Eukaryotic translation initiation factor 2-alpha kinase 1 (EIF2AK1, Homo sapiens, UniProt Q9BQI3)

CS(=O)(=O)c1cc(C2(NC(=O)c3cncc4c3cnn4-c3ccc(F)cc3)CC2)ccn1  remaining binding (cell-free assay, competition with immobilised ligand; 1 µM): 73%
O=C(NCCCN1CCOCC1)c1ccc(Nc2nccc(-c3cc4ccccc4s3)n2)cc1  remaining binding (binding, competition with immobilised ligand; 1 µM): 100%
O=C(NCC1CCOCC1)c1n[nH]cc1NC(=O)c1c(F)cccc1F  remaining binding (binding, competition with immobilised ligand; 1 µM): 87%
c1cncc(-c2cccc(Nc3nccc(NC4CCCCC4)n3)c2)c1  remaining binding (binding, competition with immobilised ligand; 10 µM): 87%
c1cnn2ncc(-c3ccnc(N4CCC45COC5)n3)c2c1  remaining binding (binding; 1 µM): 49%
O=C(c1ccc(Nc2ncc(Cl)c(-c3cc4ccccc4s3)n2)cc1)N1CCC(N2CCCC2)CC1  remaining binding (binding, competition with immobilised ligand; 1 µM): 90%
CN(C)c1ncc(F)c(-c2cnn3ncccc23)n1  remaining binding (binding; 1 µM): 100%
CNC(=O)[C@@H]1CC[C@@H](n2c(-c3ccc4cnccc4c3)nc3ccc(C(=O)NCc4cccc(C(N)=O)c4)cc32)C1  remaining binding (binding, competition with immobilised ligand; 1 µM): 100%
Cc1cnc(Nc2ccc(C(=O)N3CCC(N4CCCC4)CC3)cc2)nc1-c1cc2ccccc2s1  remaining binding (binding, competition with immobilised ligand; 1 µM): 100%
Nc1ncc2c(n1)-c1c([nH]c3ccc(C#CC4CC4)cc13)CCCC2  remaining binding (binding, competition with immobilised ligand; 1 µM): 80%
FC(F)(F)c1ccc2c(c1)nc(-c1cccnc1)n2C1CC1  remaining binding (cell-free assay, competition with immobilised ligand; 1 µM): 100%
C=CC(=O)N1CCC(C(=O)NCC(=O)N2CCN(c3nc(-c4cnc(N)nc4C(F)F)nc(N4CCOCC4)n3)CC2)CC1  remaining binding (binding, competition with immobilised ligand; 1 µM): 94%
FC(F)(F)Oc1cccc(-c2cnc3ccc(-c4ccncc4)nn23)c1  remaining binding (cell-free assay, competition with immobilised ligand; 5 µM): 88%
N[C@H]1CCN(c2nccc(-c3cnn4ncccc34)n2)C1  remaining binding (binding; 1 µM): 78%
CS(=O)(=O)N1CCCC(NC(=O)[C@H](CCC2CCCCC2)NC(=O)c2ccc(CNC(=O)c3cnc4ccccn34)cc2)C1 (stereo partly shown)  remaining binding (cell-free assay, competition with immobilised ligand; 0.1 µM): 91%
CN(C)c1nccc(-c2cnc3ncccn23)n1  remaining binding (binding; 1 µM): 69%
Nc1cnc(N2CCc3cc(S(=O)(=O)Nc4c(F)cc(Cl)cc4F)cc(N4CCCC4=O)c32)nc1  remaining binding (cell-free assay, competition with immobilised ligand; 1 µM): 94%
C[C@H]1CCN(c2nccc(-c3cnn4ncccc34)n2)C1  remaining binding (binding; 1 µM): 73%
Cc1nc(C2CCN(C(=O)c3ccc(OC(F)(F)F)cc3N)CC2)c2ncc(N3CCN(C)CC3)cc2n1  remaining binding (cell-free assay, competition with immobilised ligand; 1 µM): 85%
COc1cnc(Nc2cccc(S(N)(=O)=O)c2)nc1N1CCN(c2ccccc2)C(=O)C1  remaining binding (binding, competition with immobilised ligand; 1 µM): 89%
CN(C)c1nccc(-c2cnn3ncccc23)n1  remaining binding (binding; 1 µM): 100%
O=C(NCc1ncc(C(F)(F)F)cc1Cl)c1ccc2c(c1)C1(CCS(=O)(=O)CC1)[C@H](C1CC1)N2S(=O)(=O)c1ccc(F)cc1  remaining binding (cell-free assay, competition with immobilised ligand; 1 µM): 86%
